These results are taken from PubChem BioAssay.

Test [1] can be described thus: reducers of endogenous Her2 protein level, primary screen, SKBR3 breast tumor cells, AlphaScreen, ATP viability (AID 461;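 active = Her2 level under about 52% in both replicate screens, with viability over 70% of control, limit read from the data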;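 for Her2 level: lower value means less Her2 protein in the cells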;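 for viability: percent of carrier control wells set as 100% viability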). The note with it: 18-24 h, measured here: SKBR3 viability, ATP luminescence, at 10 µM. (In general: In Alpha technology, singlet oxygen from a donor bead excites a nearby acceptor bead.)
Test [2] concerns the target Receptor tyrosine-protein kinase erbB-2 (Homo sapiens) (UniProt P04626). Described as above. The note with it: 18-24 h, at 10 µM, stronger effect = lower value.
Test [3] is described as follows: SK-BR-3 cell growth inhibitors, pilot screen, 24 h, human (AID 572;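 active = viability at or below 10% of carrier control in both of two separate runs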;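 note: compound exposure lasted between 18 and 24 h rather than exactly 24 h; 100% = carrier-treated control wells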). The conditions noted are these: SK-BR-3 viability, CellTiter-Glo luminescence, at 10 µM, stronger effect = lower value. (In general: In ATP-based viability assays light output follows the ATP content of the culture.)
The nature of test [4]: HUVEC growth inhibition – cell-based, human, primary screen (AID 575;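 active = viability at or below 30% in both replicate assays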;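 note: 100% = median of untreated cell wells with 0.1% DMSO on each plate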). The conditions noted are these: HUVEC proliferation, CellTiter-Glo luminescence, 72 h; at 10 µM; stronger effect = lower value. An outline of the steps:
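Assay system: primary human umbilical vein endothelial cells / Buffer or medium: endothelial basal medium with 2% FBS plus growth supplements / Compound dosing: one dose, 10 µM final, 0.1% DMSO / Timing: 72 h treatment at 37 °C / Signal: CTG luminescence / Benchmarks: 32 DMSO-only cell-control wells (high), 32 MePR drug-control wells (low) per plate / Plate: collagen-coated 384-well format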

Test [5] is described as follows: growth inhibitors of H69AR lung tumor, primary screen, human, duplicate replicates (AID 580).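 Note: 100% = mean luminescence of untreated wells and 0% = no signal.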 The note with it: H69AR lung tumor cells viability, ATP luminescence, 72 h; at 10 µM; stronger effect = lower value.
Test [6] in a line: reversal of MRP1-mediated doxorubicin resistance, pilot screen, H69AR cells, doxorubicin co-treatment (AID 601;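 active = viability loss from added drug above about 55%, and viability with drug at most 40%, in both replicates, limit read from the data, passing the limit was not always enough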). The note with it: CellTiter-Glo, 72 h, at 10 µM; for differential viability (reversal): stronger effect = higher value.
Test [7] can be described thus: 384-well plate pilot, post-Golgi transport modulator project, inhibition of yeast transport mutant growth (AID 636; in the data active = inhibition above about 31%). The note with it: absorbance 615 nm, about 18 h, stronger effect = higher value.
Test [8] in a line: growth suppression of yeast trafficking mutant, preliminary HTS, modulators of trafficking downstream of Golgi apparatus project, 1536-format plate, OD 615 nm (AID 637; in the data active = inhibition above about 30%). The conditions noted are these: yeast transport mutant growth, absorbance 615 nm, 18 h; stronger effect = higher value.
Where [9] appears, read: H69AR cells + 2 uM doxorubicin, measured here: viability with 2 uM doxorubicin, stronger effect = lower value.
[10] abbreviates: H69AR cells, compound alone cytotoxicity.

Each structure is given as a SMILES string. Activity calls are given as the source filed them.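 Rule for the calls, unless noted: active = viability at or under a set limit in both replicates, limit being median viability minus 3 SD (cut at about 48% in these data, passing the limit was not always enough); inconclusive = at or under the limit in just one replicate; inactive = at or above the limit in both replicates.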

Chain of Receptor tyrosine-protein kinase erbB-2 (Homo sapiens) (P04626 whole entry, looked up): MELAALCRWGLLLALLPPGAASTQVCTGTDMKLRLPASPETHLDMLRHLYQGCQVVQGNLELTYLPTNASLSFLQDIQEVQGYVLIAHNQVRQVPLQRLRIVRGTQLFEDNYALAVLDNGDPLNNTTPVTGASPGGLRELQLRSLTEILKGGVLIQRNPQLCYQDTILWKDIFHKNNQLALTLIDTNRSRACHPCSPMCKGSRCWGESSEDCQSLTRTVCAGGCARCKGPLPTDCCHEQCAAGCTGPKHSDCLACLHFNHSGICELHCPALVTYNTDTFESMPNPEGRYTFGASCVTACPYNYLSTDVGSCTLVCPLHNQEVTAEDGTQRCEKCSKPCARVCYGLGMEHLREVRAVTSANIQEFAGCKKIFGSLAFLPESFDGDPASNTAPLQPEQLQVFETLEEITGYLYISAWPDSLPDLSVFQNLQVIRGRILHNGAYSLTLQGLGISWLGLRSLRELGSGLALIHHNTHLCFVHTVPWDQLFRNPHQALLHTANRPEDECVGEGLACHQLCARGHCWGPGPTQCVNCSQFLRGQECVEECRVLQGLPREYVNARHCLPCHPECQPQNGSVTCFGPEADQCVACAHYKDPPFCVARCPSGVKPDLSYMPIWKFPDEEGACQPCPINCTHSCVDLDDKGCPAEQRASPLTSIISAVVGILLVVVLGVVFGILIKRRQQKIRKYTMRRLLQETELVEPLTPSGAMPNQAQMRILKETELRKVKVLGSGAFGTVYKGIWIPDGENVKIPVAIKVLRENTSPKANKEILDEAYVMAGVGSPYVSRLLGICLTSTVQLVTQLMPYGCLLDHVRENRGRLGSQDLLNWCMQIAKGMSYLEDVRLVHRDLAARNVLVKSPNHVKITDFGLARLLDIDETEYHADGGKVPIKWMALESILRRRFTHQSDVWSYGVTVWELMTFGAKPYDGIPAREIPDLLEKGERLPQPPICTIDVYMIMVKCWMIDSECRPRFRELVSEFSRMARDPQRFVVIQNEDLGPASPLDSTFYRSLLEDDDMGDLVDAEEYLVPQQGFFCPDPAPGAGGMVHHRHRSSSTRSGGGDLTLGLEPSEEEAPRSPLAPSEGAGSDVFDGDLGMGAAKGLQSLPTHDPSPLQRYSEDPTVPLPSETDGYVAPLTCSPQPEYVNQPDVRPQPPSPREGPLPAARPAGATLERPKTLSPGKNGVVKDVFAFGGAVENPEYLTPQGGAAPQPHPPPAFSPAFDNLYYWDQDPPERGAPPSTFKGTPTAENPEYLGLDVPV

What is called viability is a read-out of living cells in per cent, often relative to untreated cells. The term inhibition denotes the relative decrease from the control value, in per cent. Regarding `CCCc1ccc(S(=O)(=O)NCCc2ccncc2)cc1`, the viability in test [1] was 96%; in test [3], 96% (inactive); in test [4], 85.4% (inactive); in test [5], 106% (inactive); in test [6] (setting [9]), 89.6%; in test [6] (setting [10]), 106%. The Her2 level in test [2] was 91.5% (inactive). The differential viability (reversal) in test [6] (H69AR cells + 2 uM doxorubicin) is 16.6% (inactive). Besides, the values for the inhibition in test [7] and in test [8] were -4.19% (inactive) and -1.27% (inactive), respectively.
In the case of `COc1cccc(-n2nnnc2SCC(=O)NCc2ccco2)c1`, the viability in test [1] is 117%; in test [3], 117% (inactive); in test [4] it was 90.5% (inactive); in test [5] it was 83.2% (inactive); in test [6] (setting [9]), 77.2%; in test [6] (setting [10]), 83.2%. In test [2], the Her2 level is 92.5% (inactive). Moreover, the differential viability (reversal) in test [6] (H69AR cells + 2 uM doxorubicin) is 5.98% (inactive). Also, the figures for the inhibition in test [7] and in test [8] were -4.8% (inactive) and 4.52% (inactive), respectively.
Take `CCN(C(=O)c1cn(C)c(=O)c2cc(OC)c(OC)cc12)c1ccccc1C`: the viability in test [1] is 108%; in test [3], 108% (inactive); in test [4] it was 106% (inactive); in test [5], 98.2% (inactive); in test [6] (setting [9]), 91%; in test [6] (setting [10]), 98.2%. The Her2 level in test [2] is 75% (inactive). Moreover, the differential viability (reversal) in test [6] (H69AR cells + 2 uM doxorubicin) was 7.24% (inactive). Also, the inhibition in test [7] is -0.54% (inactive); in test [8], -1.43% (inactive).
Regarding `CC(=O)Nc1ccc(Cl)cc1C(=O)O`, the viability in test [1] was 96.5%; in test [3] it was 96.5% (inactive); in test [4], 85.8% (inactive); in test [5] it was 106% (inactive); in test [6] (setting [9]) it was 95.3%; in test [6] (setting [10]), 106%. Further, the Her2 level in test [2] is 97.5% (inactive). Also, in test [6] (H69AR cells + 2 uM doxorubicin), the differential viability (reversal) is 10.4% (inactive). For the same molecule, the inhibition in test [7] is -5.87% (inactive); in test [8], -1.29% (inactive).
As to `CCOc1c(C)cc2[nH]c(CCC(=O)O)nc2c1C`, the viability is 123% in test [1]; 123% (inactive) in test [3]; 95.4% (inactive) in test [4]; 93.2% (inactive) in test [5]; 94.3% in test [6] (setting [9]); 93.2% in test [6] (setting [10]). For the same molecule, in test [2], the Her2 level was 103% (inactive). Also, in test [6] (H69AR cells + 2 uM doxorubicin), the differential viability (reversal) was -1.08% (inactive). Besides, the inhibition in test [7] is -6.58% (inactive); in test [8], 14.4% (inactive).
Consider `COc1ccc(/C(O)=C2/C(=O)C(=O)N(CCCN(C)C)C2c2ccc(Cl)cc2)cc1OC` (stereo not given), for which the viability in test [1] is 101%; in test [3], 101% (inactive); in test [4], 103% (inactive); in test [5], 103% (inactive); in test [6] (setting [9]) it was 105%; in test [6] (setting [10]), 103%. The Her2 level in test [2] is 97.5% (inactive). Moreover, in test [6] (H69AR cells + 2 uM doxorubicin), the differential viability (reversal) was -1.86% (inactive). Moreover, the figures for the inhibition in test [7] and in test [8] were 0.4% (inactive) and -3.39% (inactive), respectively.
For `Cc1ccc(-c2nc3ncccc3o2)cc1NC(=O)c1ccco1`, the viability is 97.5% in test [1]; 97.5% (inactive) in test [3]; 100% (inactive) in test [4]; 99.2% (inactive) in test [5]; 91.3% in test [6] (setting [9]); 99.2% in test [6] (setting [10]). For the same molecule, in test [2], the Her2 level was 76.5% (inactive). Also, in test [6] (H69AR cells + 2 uM doxorubicin), the differential viability (reversal) is 7.96% (inactive). Further, the inhibition in test [7] was -6.76% (inactive); in test [8] it was -2.62% (inactive).
On to `COc1ccccc1N1CCN(C(=O)C(Cc2ccccc2)NC(=O)C2CCCCC2)CC1` (stereo not given), for which the viability in test [1] was 73.5%; in test [3], 73.5% (inactive); in test [4], 74.8% (inactive); in test [5], 90.6% (inactive); in test [6] (setting [9]) it was 86.7%; in test [6] (setting [10]), 90.6%. Further, the Her2 level in test [2] was 85.5% (inactive). Besides, the differential viability (reversal) in test [6] (H69AR cells + 2 uM doxorubicin) was 3.88% (inactive). Further, the inhibition in test [7] was -5.84% (inactive); in test [8], -2.62% (inactive).
With `CCOC(=O)C(NC(=O)Nc1ccccc1)(OCC)C(F)(F)F` (stereo not given), the viability in test [1] was 114%; in test [3], 114% (inactive); in test [4], 84.5% (inactive); in test [5], 93.3% (inactive); in test [6] (setting [9]) it was 86.5%; in test [6] (setting [10]) it was 93.3%. Besides, the Her2 level in test [2] was 98% (inactive). Further, the differential viability (reversal) in test [6] (H69AR cells + 2 uM doxorubicin) is 6.82% (inactive). For the same molecule, the inhibition in test [7] is -0.26% (inactive); in test [8], 12.1% (inactive).
As to `COc1ccc(Cn2c(CCCO)nc3ccccc32)cc1OC`, the viability is 98.5% in test [1]; 98.5% (inactive) in test [3]; 105% (inactive) in test [4]; 102% (inactive) in test [5]; 88% in test [6] (setting [9]); 102% in test [6] (setting [10]). In addition, the Her2 level in test [2] was 97.5% (inactive). Besides, the differential viability (reversal) in test [6] (H69AR cells + 2 uM doxorubicin) is 14.2% (inactive). For the same molecule, the inhibition in test [7] is -7.67% (inactive); in test [8] it was -3.17% (inactive).
On to `Cc1occc1-c1nnc(SCC(=O)NCC2CCCO2)n1C` (stereo not given), for which the viability in test [1] is 86%; in test [3], 86% (inactive); in test [4], 92.2% (inactive); in test [5], 96.6% (inactive); in test [6] (setting [9]), 94%; in test [6] (setting [10]) it was 96.6%. Besides, the Her2 level in test [2] was 96.5% (inactive). Moreover, the differential viability (reversal) in test [6] (H69AR cells + 2 uM doxorubicin) is 2.64% (inactive). In addition, the inhibition in test [7] was -4.93% (inactive); in test [8], 18.7% (inactive).
For `COc1cccc(-n2c(SC3CCOC3=O)nc3ccccc3c2=O)c1` (stereo not given), the viability was 94.5% in test [1]; 94.5% (inactive) in test [3]; 88.2% (inactive) in test [4]; 94.4% (inactive) in test [5]; 83.8% in test [6] (setting [9]); 94.4% in test [6] (setting [10]). In addition, in test [2], the Her2 level is 99.5% (inactive). Further, the differential viability (reversal) in test [6] (H69AR cells + 2 uM doxorubicin) was 10.5% (inactive). Besides, the inhibition was -5.2% (inactive) in test [7] and -6.03% (inactive) in test [8].
`O=c1ccc(S(=O)(=O)N2CCC(Cc3ccccc3)CC2)c[nH]1`: the viability in test [1] is 86%; in test [3], 86% (inactive); in test [4] it was 111% (inactive); in test [5] it was 95.3% (inactive); in test [6] (setting [9]) it was 86.8%; in test [6] (setting [10]), 95.3%. For the same molecule, the Her2 level in test [2] was 80.5% (inactive). In addition, in test [6] (H69AR cells + 2 uM doxorubicin), the differential viability (reversal) was 8.51% (inactive). In addition, the inhibition is 0.13% (inactive) in test [7] and -4.33% (inactive) in test [8].
As to `Cc1n[nH]c(C)c1S(=O)(=O)N1CCCCCC1`, the viability is 98% in test [1]; 98% (inactive) in test [3]; 105% (inactive) in test [4]; 101% (inactive) in test [5]; 101% in test [6] (setting [9]); 101% in test [6] (setting [10]). The Her2 level in test [2] was 80% (inactive). The differential viability (reversal) in test [6] (H69AR cells + 2 uM doxorubicin) is 0.14% (inactive). In addition, the inhibition in test [7] was -1.58% (inactive); in test [8] it was -3.17% (inactive).
